Calls of active or inactive are those of the source. No cut-off for these calls is given here.
How the values were obtained:
Plasmodium falciparum [1] = experiment: Antiplasmodial activity against asexual intraerythrocytic ring stage of antifolate-resistant Plasmodium falciparum HB3 infected in human O+ erythrocytes assessed as inhibition of parasitic proliferation after 96 hrs by SYBR Green-1 based fluorescence assay; type: functional, organism-based; conditions: HB3, 96 h
Plasmodium falciparum [2] = experiment: Antiplasmodial activity against asexual intraerythrocytic ring stage of chloroquine-sensitive Plasmodium falciparum 3D7 infected in human O+ erythrocytes assessed as inhibition of parasitic proliferation after 96 hrs by SYBR Green-1 based fluorescence assay; type: functional, organism-based; conditions: 3D7, 96 h
[3] = (§1) Cytotoxicity against human HepG2 cells assessed as inhibition of cell growth after 48 hrs by LDH assay; type: cell-based; conditions: HepG2 cells
Plasmodium falciparum [4] = experiment: Resistance index, ratio of IC50 for asexual intraerythrocytic ring stage of chloroquine-resistant Plasmodium falciparum W2 infected in human O+ erythrocytes to IC50 for asexual intraerythrocytic ring stage of chloroquine-sensitive Plasmodium falciparum 3D7 infected in human O+ erythrocytes; type: functional
Plasmodium falciparum [5] = experiment: Antiplasmodial activity against asexual intraerythrocytic ring stage of chloroquine-resistant Plasmodium falciparum W2 infected in human O+ erythrocytes assessed as inhibition of parasitic proliferation after 96 hrs by SYBR Green-1 based fluorescence assay; type: functional, organism-based; conditions: W2, 96 h
Plasmodium falciparum [6] = experiment: Gametocytocidal activity against Plasmodium falciparum NF54-Mal8p1.16-GFP-Luc late (4 to 5) gametocyte assessed as inhibition of parasite viability at 5 uM after 48 hrs by luciferase reporter assay; type: functional, organism-based
In short: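 NF54 luciferase reporter line; gametocytogenesis induced in glucose-free medium under hypoxia without shaking, with daily medium changes. Mature stage IV/V gametocytes were used on day 10, at 2% gametocytemia and 2% hematocrit. Compound at 5 µM for 48 h, hypoxic, 37 °C, in triplicate; three biological repeats. Read-out was luciferase in lysates with luciferin substrate.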

HepG2 [7] = experiment: as §1; type: cell-based; conditions: hepg2, 48 h
[8] = Selectivity index, ratio of GI50 for human HepG2 cells to IC50 for asexual intraerythrocytic ring stage of chloroquine-sensitive Plasmodium falciparum 3D7 infected in human O+ erythrocytes; type: functional
Plasmodium falciparum [9] = experiment: Antiplasmodial activity against chloroquine-resistant Plasmodium falciparum Dd2; type: functional, organism-based
HepG2 [10] = experiment: Cytotoxicity against human HepG2 cells assessed as cell viability at 5000XIC50 for Plasmodium falciparum 3D7 after 48 hrs by LDH assay; type: cell-based; conditions: hepg2, 48 h
Plasmodium falciparum [11] = experiment: Plasmocidal activity against intraerythrocytic chloroquine-sensitive Plasmodium falciparum 3D7 infected in human O+ erythrocytes assessed as inhibition of parasitic proliferation at IC90 after 24 to 96 hrs by flow cytometry; type: functional, organism-based
Plasmodium falciparum [12] = experiment: Plasmocidal activity against intraerythrocytic early trophozoitic stage of chloroquine-sensitive Plasmodium falciparum 3D7 infected in human O+ erythrocytes assessed as cessation of nuclear division at IC90 after 24 hrs by SYBR Green I-based flow cytometry; type: functional, organism-based
Plasmodium falciparum [13] = experiment: Plasmocidal activity against intraerythrocytic chloroquine-sensitive Plasmodium falciparum 3D7 infected in human O+ erythrocytes assessed as cessation of nuclear division measured as proportion of schizonts containing >2N nuclear content at IC90 after 96 hrs by SYBR Green I-based flow cytometry; type: functional
Plasmodium falciparum [14] = experiment: (§2) Plasmocidal activity against intraerythrocytic chloroquine-sensitive Plasmodium falciparum 3D7 infected in human O+ erythrocytes assessed as irreversible inhibition of parasitic viability at 10XIC90 pulsed with compound for 12 hrs followed by drug wash-out measured after 36 hrs by SYBR Green 1 based flow cytometry; type: functional, organism-based
In short: (§3)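 Cultures were washed once in RPMI 1640 and diluted 1:40. Proliferation followed at set times over 36 h by SYBR Green I DNA fluorescence.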

Plasmodium falciparum [15] = experiment: Plasmocidal activity against intraerythrocytic chloroquine-sensitive Plasmodium falciparum 3D7 infected in human O+ erythrocytes assessed as cessation of nuclear division measured as proportion of schizonts containing 2N nuclear content at IC90 after 96 hrs by SYBR Green I-based flow cytometry; type: functional
[16] = Inhibition of NP-40-mediated beta-hematin formation at >400 uM after 5 hrs by pyridine-ferrichrome method; type: functional
In short: (§4)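 NP-40 detergent (305.5 µM), water and DMSO mixed with compound over a concentration range. Incubated 5 h at 37 °C with hematin in 1 M acetate buffer, pH 4.8, with occasional shaking. β-Hematin measured by the pyridine-ferrichrome method, absorbance at 405 nm. Three biological repeats in triplicate.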

Plasmodium falciparum [17] = experiment: as §2, with “IC90” for “10XIC90”; type: functional; in short: as §3
Plasmodium falciparum [18] = experiment: Plasmocidal activity against intraerythrocytic chloroquine-sensitive Plasmodium falciparum 3D7 infected in human O+ erythrocytes assessed as cessation of nuclear division measured as proportion of rings/trophozoites containing 1N nuclear content at IC90 after 96 hrs by SYBR Green I-based flow cytometry
Plasmodium falciparum [19] = experiment: Plasmocidal activity against intraerythrocytic early trophozoitic stage of chloroquine-sensitive Plasmodium falciparum 3D7 infected in human O+ erythrocytes assessed as non-progressive pyknotic phenotype with apparently dying morphology at IC90 measured over 48 hrs single lifecycle by Giemsa staining based microscopy; type: functional, organism-based
[20] = Inhibition of NP-40-mediated beta-hematin formation at 1 mM after 5 hrs by pyridine-ferrichrome method; type: functional; in short: as §4
[21] = Inhibition of NP-40-mediated beta-hematin formation after 5 hrs by pyridine-ferrichrome method; type: functional

N=C(N)NCCCNCCCNCCCNC(=N)N
IC50 (Plasmodium falciparum [1]): 110 µM | IC50 (Plasmodium falciparum [2]): 147 µM

N=C(N)NCCCNCCCCNCCCNC(=N)N
IC50 (Plasmodium falciparum [1]): 14.2 µM | IC50 (Plasmodium falciparum [2]): 80 µM

S=C(NCCCNCCCCCCNCCCNC(=S)NC(c1ccccc1)c1ccccc1)NC(c1ccccc1)c1ccccc1
GI50 at 48 h [3]: > 200 µM | Ratio IC50 (Plasmodium falciparum [4]): 1.2

S=C(NCCCNCCCCCNCCCNC(=S)NCCC(c1ccccc1)c1ccccc1)NCCC(c1ccccc1)c1ccccc1
IC50 (Plasmodium falciparum [1]): 0.062 µM | IC50 (Plasmodium falciparum [5]): 0.041 µM | inhibition (Plasmodium falciparum [6]): Active | IC50 (Plasmodium falciparum [2]): 0.076 µM | GI50 (HepG2 [7]): 50.6 µM | Selectivity Index [8]: 666 | Ratio IC50 (Plasmodium falciparum [4]): 0.54

O=C(NCCCNCCCCCCCNCCCNC(=O)NC(c1ccccc1)c1ccccc1)NC(c1ccccc1)c1ccccc1
GI50 at 48 h [3]: > 200 µM | Ratio IC50 (Plasmodium falciparum [4]): 1.7

C(CCCNCCCNCC1CCCCCC1)CCCNCCCNCC1CCCCCC1
IC50 (Plasmodium falciparum [2]): 0.11 µM | IC50 (Plasmodium falciparum [9]): 0.12 µM

N=C(N)NCCCNCCCCCCCNCCCNC(=N)N
IC50 (Plasmodium falciparum [1]): 70.3 µM

O=C(NCCCNCCCCCNCCCNC(=O)Nc1ccccc1)Nc1ccccc1
IC50 (Plasmodium falciparum [1]): 0.177 µM | Activity (HepG2 [10]): 100% | IC50 (Plasmodium falciparum [5]): 0.049 µM | IC50 (Plasmodium falciparum [2]): 0.246 µM | Selectivity Index [8]: >5000 | Ratio IC50 (Plasmodium falciparum [4]): 0.2

O=C(NCCCNCCCCCNCCCNC(=O)NCC(c1ccccc1)c1ccccc1)NCC(c1ccccc1)c1ccccc1
IC50 (Plasmodium falciparum [1]): 0.04 µM | IC50 (Plasmodium falciparum [5]): 0.018 µM | inhibition (Plasmodium falciparum [11]): Active | IC50 (Plasmodium falciparum [2]): 0.028 µM | GI50 (HepG2 [7]): 94.5 µM | Selectivity Index [8]: 3375 | Ratio IC50 (Plasmodium falciparum [4]): 0.64 | Activity (Plasmodium falciparum [12]): Active

O=C(NCCCNCCCCCNCCCNC(=O)NC(c1ccccc1)c1ccccc1)NC(c1ccccc1)c1ccccc1
IC50 (Plasmodium falciparum [1]): 0.065 µM | IC50 (Plasmodium falciparum [5]): 0.02 µM | IC50 (Plasmodium falciparum [2]): 0.047 µM | GI50 (HepG2 [7]): 240 µM | Selectivity Index [8]: 5113 | Ratio IC50 (Plasmodium falciparum [4]): 0.43

S=C(NCCCNCCCCNCCCNC(=S)NCc1ccccc1)NCc1ccccc1
GI50 at 48 h [3]: > 200 µM

O=C(NCCCNCCCCCNCCCNC(=O)NCCC(c1ccccc1)c1ccccc1)NCCC(c1ccccc1)c1ccccc1
IC50 (Plasmodium falciparum [1]): 0.056 µM | IC50 (Plasmodium falciparum [5]): 0.036 µM | Activity (Plasmodium falciparum [13]): 2% | inhibition (Plasmodium falciparum [11]): Active | inhibition (Plasmodium falciparum [14]): Active | Activity (Plasmodium falciparum [15]): 10% | inhibition [16]: Active | IC50 (Plasmodium falciparum [2]): 0.03 µM | GI50 (HepG2 [7]): 153 µM | inhibition (INH) (Plasmodium falciparum [17]): >40% | Selectivity Index [8]: 5090 | Activity (Plasmodium falciparum [18]): 88% | Ratio IC50 (Plasmodium falciparum [4]): 1.2 | Activity (Plasmodium falciparum [12]): Active | Activity (Plasmodium falciparum [19]): Active

S=C(NCCCNCCCCCNCCCNC(=S)NCc1ccccc1)NCc1ccccc1
IC50 (Plasmodium falciparum [1]): 0.178 µM | Activity (HepG2 [10]): 100% | IC50 (Plasmodium falciparum [5]): 0.042 µM | IC50 (Plasmodium falciparum [2]): 0.249 µM | Selectivity Index [8]: >5000 | Ratio IC50 (Plasmodium falciparum [4]): 0.17

O=C(NCCCNCCCCCCNCCCNC(=O)Nc1ccccc1)Nc1ccccc1
Ratio IC50 (Plasmodium falciparum [4]): 0.3

O=C(NCCCNCCCCCCCNCCCNC(=O)NCC(c1ccccc1)c1ccccc1)NCC(c1ccccc1)c1ccccc1
Ratio IC50 (Plasmodium falciparum [4]): 1.4

S=C(NCCCNCCCCCCNCCCNC(=S)NCc1ccccc1)NCc1ccccc1
GI50 at 48 h [3]: > 200 µM | Ratio IC50 (Plasmodium falciparum [4]): 1.9

O=C(NCCCNCCCCCNCCCNC(=O)NCc1ccccc1)NCc1ccccc1
IC50 (Plasmodium falciparum [1]): 0.593 µM | IC50 (Plasmodium falciparum [5]): 0.171 µM | IC50 (Plasmodium falciparum [2]): 0.793 µM | GI50 (HepG2 [7]): 1950 µM | inhibition [20]: inactive | Selectivity Index [8]: 2456 | Ratio IC50 (Plasmodium falciparum [4]): 0.22

O=C(NCCCNCCCCCCCNCCCNC(=O)NCCC(c1ccccc1)c1ccccc1)NCCC(c1ccccc1)c1ccccc1
Ratio IC50 (Plasmodium falciparum [4]): 1.13

S=C(NCCCNCCCCCNCCCNC(=S)NC(c1ccccc1)c1ccccc1)NC(c1ccccc1)c1ccccc1
IC50 (Plasmodium falciparum [1]): 0.075 µM | IC50 (Plasmodium falciparum [5]): 0.035 µM | inhibition (Plasmodium falciparum [6]): Active | IC50 (Plasmodium falciparum [2]): 0.068 µM | GI50 (HepG2 [7]): 44.8 µM | Selectivity Index [8]: 659 | Ratio IC50 (Plasmodium falciparum [4]): 0.51

S=C(NCCCNCCCCCNCCCNC(=S)NCC(c1ccccc1)c1ccccc1)NCC(c1ccccc1)c1ccccc1
IC50 (Plasmodium falciparum [1]): 0.056 µM | IC50 (Plasmodium falciparum [5]): 0.047 µM | IC50 (Plasmodium falciparum [2]): 0.04 µM | IC50 [21]: 16.7 µM | GI50 (HepG2 [7]): 52.2 µM | Selectivity Index [8]: 1305 | Ratio IC50 (Plasmodium falciparum [4]): 1.18
